This note sets out measurements from ChEMBL document CHEMBL4513216, “Probing the Open Global Health Chemical Diversity Library for Multistage-Active Starting Points for Next-Generation Antimalarials” (ACS Infect Dis, 2020).

The nature of this data set: Toxicity liver stage against HepG2, at 10uM. The settings on record: human, HepG2-A16-CD81EGFP cells; read-out: INHIBITION
It counts as cell-based. Further details: test concentration 10 uM, cell line HepG2-A16-CD81EGFP. A digest of the protocol: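 Uninfected HepG2-A16-CD81EGFP cells, 3 × 10^3 per well, 1536-well, plated on prespotted compound at 10 μM final, parasite-free screening media added to match infected plates; puromycin 10 μM positive, DMSO 0.5% negative; run in parallel with 48 h PbLuc assay at 37 °C, 5% CO2; viability by CellTiter-Glo luminescence, normalized to controls.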
Take `c1cc(CN2CCOC[C@H]2c2nc(-c3ccncc3)c[nH]2)ccn1`: the cytotoxicity at 10 µM is -2.65%.
The value for `CCNC(=O)N1C[C@@H]2OCC(=O)N(CC3CC3)[C@@H]2C1` was 0.434%; that for `CCCSc1ncccc1C(=O)NCc1ccc(S(N)(=O)=O)cc1` was 6.02%.
`O=C(CCc1nc2cc(Br)cnc2[nH]1)NCCCn1ccnc1`: the cytotoxicity at 10 µM was determined as 0.905%.
For `CC(C)n1cc(C(=O)NCCCn2ccnc2)c2n[nH]c(=O)c-2c1`, the cytotoxicity at 10 µM was -4.17%.
On to `Cc1nn(C)c(C)c1S(=O)(=O)NCC1CCN(c2ccccn2)CC1`, for which the cytotoxicity at 10 µM amounted to 6.5%.
Consider `Cn1cc(C(=O)Nc2ccc3c(c2)CN(C(=O)C2CC2)CC3)nn1`, for which the cytotoxicity at 10 µM worked out at 4.59%.
Turning to `C[C@H]1C[C@H]2CN(S(=O)(=O)c3ccc(F)cc3)CC[C@H]2O1`, the cytotoxicity at 10 µM was 1.79%.
Take `c1cnc(N2CCCn3c(nnc3Cn3cccn3)C2)nc1`: the cytotoxicity at 10 µM was -1.58%.
For `CC(C)NC(=O)N1CCC(c2nnc3ccc(C(=O)N(C)C)cn23)C1` (configuration not stated), the cytotoxicity at 10 µM was 8.79%.
The value for `COCC1c2nnn(CC3CC3)c2CCN1C(=O)N1CCCC1` (configuration not stated) was -131%; that for `CCOCC(=O)N1Cc2nccn2CC(CN(C)C)C1` (configuration not stated) was -124%.
Take `CNc1oc(-c2ccc(OC)c(S(=O)(=O)N3CCCC3)c2)nc1C#N`: the cytotoxicity at 10 µM was found to be 3.33%.
As to `O=C(COCC(=O)N(c1ccccc1)c1ccccc1)N1CCCC1`, the cytotoxicity at 10 µM is 10.9%.
Turning to `CCCn1nc(C)c2c(C(F)F)cc(=O)n(CC(=O)O)c21`, the cytotoxicity at 10 µM worked out at 1.76%.
As to `CNC(=O)c1sc2ncccc2c1C1CCN(C(=O)CCOC)C1` (configuration not stated), the cytotoxicity at 10 µM stood at 6.42%.
With `CCC(=O)N1CCc2c(O)nc(C3CCCCN3C(=O)C3CC3)nc2C1` (configuration not stated), the cytotoxicity at 10 µM turned out to be 3.3%.
The value for `CCn1cc(S(=O)(=O)N2CCCCCC2c2cc(C)no2)cn1` (configuration not stated) was 8.24%; that for `CNc1nccc(C2CCCCN2Cc2cnn3cccnc23)n1` (configuration not stated) was 0.247%.
As to `Cc1nccc(N2CCCC(C)(c3[nH]ncc3C(N)=O)C2)n1` (configuration not stated), the cytotoxicity at 10 µM amounted to 1.86%.
Regarding `Cc1cccc(C2CCCN2S(=O)(=O)N(C)C)n1` (configuration not stated), the cytotoxicity at 10 µM was -5.5%.
Take `CC(=O)NC[C@]1(O)CCN(C(=O)c2ccc(C)c(F)c2)C[C@H]1O`: the cytotoxicity at 10 µM was -2.78%.
Regarding `CC(NC(=O)Nc1ccc(-c2csnn2)cc1)C(=O)NC(C)(C)C` (configuration not stated), the cytotoxicity at 10 µM was determined as 9.11%.
Take `FC(F)(F)CCN(Cc1ccon1)C1CCCC1`: the cytotoxicity at 10 µM was 1.87%.
The value for `CN(CC(=O)NCCc1cc2ccccc2o1)S(C)(=O)=O` was 6.56%.
Take `CCOC(=O)C1(NC(=O)CCNc2cc(C)ccc2OC)CCCCC1`: the cytotoxicity at 10 µM amounted to 6.47%.
`CN(Cc1nc(C(F)(F)F)cs1)C(=O)CCc1cccnc1`: the cytotoxicity at 10 µM was found to be 9.75%.
On to `Cn1c(CCCNC(=O)Nc2cn[nH]c2)nc2ccccc21`, for which the cytotoxicity at 10 µM came out at 21.9%.
With `CCn1c(C)cc(C(=O)N2CCC(NC(=O)c3cc(C)no3)CC2)c1C`, the cytotoxicity at 10 µM is -1.1%.
With `CN(C)C(=O)c1cccc(CCNc2ccccc2S(C)(=O)=O)c1`, the cytotoxicity at 10 µM turned out to be 11.5%.
For the compound `CC1CCC(NC(=O)CNC2(c3cccc(Br)c3)CCOCC2)CC1` (configuration not stated), the cytotoxicity at 10 µM worked out at 2.94%.
Take `CC(NC(=O)Nc1ccc(S(C)(=O)=O)cc1)c1ccc2c(c1)CC(=O)N2` (configuration not stated): the cytotoxicity at 10 µM stood at 0.0793%.
For the compound `CC(C)(C)NC(=O)CN1CCCN(Cc2ccc(C#N)cc2)CC1`, the cytotoxicity at 10 µM is -4.78%.
As for `Cc1ccccc1-c1noc(CN2CCC(c3ccn[nH]3)CC2)n1`, the cytotoxicity at 10 µM amounted to 1.98%.
On to `CC(C)C(C(=O)N1CCN(Cc2cscn2)CC1)n1cncn1` (configuration not stated), for which the cytotoxicity at 10 µM was 7.89%.
With `O=C(c1nc(=O)[nH][nH]1)N1CCC2(CCCCC2)C1`, the cytotoxicity at 10 µM is 11.4%.
Regarding `O=S(=O)(N1CCCCC1)N1CCOC2(CCCC2)C1`, the cytotoxicity at 10 µM was -3.73%.
On to `CCCC(C)(C)NC(=O)c1cnc(CC)s1`, for which the cytotoxicity at 10 µM turned out to be 10.2%.
Consider `N#Cc1ccc(S(=O)(=O)Nc2ccccc2C#N)cn1`, for which the cytotoxicity at 10 µM was -2.93%.
`CC(C)OCCC(=O)N(C)c1ccc(F)c(Cl)c1`: the cytotoxicity at 10 µM was -4.62%.
The value for `CC/C=C(/C)C(=O)NS(=O)(=O)c1ccc(C#N)cc1C(F)(F)F` was 11.8%; that for `Cn1ccc(C(=O)NCc2ccc(Cn3ccnc3)cc2)cc1=O` was 3.32%; that for `CC(C)c1csc(C2CCCN(C(=O)c3ccc(=O)n(C)n3)C2)n1` (configuration not stated) was 9.24%.
The value for `CCn1c(C)nnc1CN(C)C1CCN(Cc2cnc(C)cn2)C1` (configuration not stated) was 14.6%.
As for `COc1ccc(NC(=O)NC(C)c2nc[nH]n2)cc1` (configuration not stated), the cytotoxicity at 10 µM was -7.71%.
`CSC(C)(C)CNC(=O)NCCC1CCN(C)CC1`: the cytotoxicity at 10 µM was 22.3%.
As for `CN1CCCC(CNC(=O)N2CCN(Cc3ccon3)CC2)C1` (configuration not stated), the cytotoxicity at 10 µM came out at 15.5%.
As to `CC(=O)N1CCC(C(=O)NCCN2CCC(C)CC2)CC1`, the cytotoxicity at 10 µM was determined as 12.8%.
The value for `O=C(Cc1ccccn1)N1C[C@H]2CCC[C@@]2(COc2ccccn2)C1` was 1.86%; that for `CCn1ncc2[nH]c(-c3cc4c(cc3OC)OCO4)nc21` was -2.99%.
The value for `CN(CC1CCOC1)S(=O)(=O)c1cccc(C(=O)N2CCCCCC2)c1` (configuration not stated) was -0.825%.
As to `CCC1CCN(CCn2cnc3c(C)csc3c2=O)CC1`, the cytotoxicity at 10 µM is -6.94%.
As to `Cc1cc(C(=O)NCc2csc(N(C)C)n2)c2ccc(C)c(C)c2n1`, the cytotoxicity at 10 µM was -0.724%.
In the case of `Cc1cc(C2CCC2)nc(NCC(C)(C)CO)n1`, the cytotoxicity at 10 µM is -2.56%.
The value for `Cc1nn(CC(=O)N(C)Cc2nncn2C(C)C)c(=O)c2ccccc12` was 3.1%; that for `COc1ccccc1OC1CCN(C(=O)c2c[nH]c(=O)[nH]c2=O)CC1` was 8.45%; that for `Cc1cccnc1CC(C)NC1CCSCC1` (configuration not stated) was 2.28%.
Turning to `CCN1CCN(Cc2nc(Cc3ccccc3)n[nH]2)CC1`, the cytotoxicity at 10 µM was -9.34%.
Turning to `CCN(Cc1noc(CC(C)C)n1)Cc1cc2ccc(F)cc2[nH]c1=O`, the cytotoxicity at 10 µM worked out at 3.34%.
For the compound `Cc1ccc(C(=O)O)c(N2Cc3cnc(C(C)(C)C)nc3C2)n1`, the cytotoxicity at 10 µM was 5.67%.
Take `CN(C)CCNc1cc(-c2ncccc2Cl)c2cc[nH]c2n1`: the cytotoxicity at 10 µM came out at 8.45%.
Regarding `COCCCn1c(CN2CCCCO2)cnc1S(=O)(=O)C1CCCC1`, the cytotoxicity at 10 µM was 4.24%.
For the compound `COc1ccc(CN(C)c2nccc(-c3cn(C)nc3C)n2)cc1`, the cytotoxicity at 10 µM is 13.6%.
As to `Cc1nc(O)cc(CCNC(=O)C2CC(=O)N(CC(C)C)C2)n1` (configuration not stated), the cytotoxicity at 10 µM is -8.11%.
Take `Cc1nc(N)sc1C(=O)N1CCCC(c2nccn2CCCN(C)C)C1` (configuration not stated): the cytotoxicity at 10 µM is -6.82%.
For the compound `c1ncn(CC2CN(Cc3nc(C4CC4)no3)CCO2)n1` (configuration not stated), the cytotoxicity at 10 µM is -8.45%.
The value for `CC(NC(=O)NCCCN1CCCC1=O)c1nncn1C` (configuration not stated) was -3.08%.
The value for `COc1cccc(-c2noc(CN3CCOCC3C)n2)c1` (configuration not stated) was -11.7%; that for `Cc1csc(CCNC(=O)NC(C)Cn2cccn2)n1` (configuration not stated) was -18%.
The value for `O=C(Cc1cccnc1)N1CCCC(n2cncn2)C1` (configuration not stated) was -13.1%; that for `OC(CN1CCC(c2ccn[nH]2)CC1)c1ccc(F)cc1F` (configuration not stated) was -17.9%.
In the case of `Cc1nccn1CC1CCCN1S(=O)(=O)Cc1cccc(F)c1` (configuration not stated), the cytotoxicity at 10 µM is -15.8%.
`O=C(Nc1cccnc1N1CCCC1)C1CCS(=O)(=O)C1` (configuration not stated): the cytotoxicity at 10 µM is -13.1%.
For `CN(CCC(=O)N1CCc2sccc2C1)Cc1ccc2c(c1)OCCO2`, the cytotoxicity at 10 µM was -14.8%.
For `Cc1cnn(CC2CN(CC(=O)N(C)Cc3cnn(C)c3)CCO2)c1` (configuration not stated), the cytotoxicity at 10 µM is -18.4%.
On to `Cn1nc2c(cc1=O)CN(Cc1nc(-c3ccsc3)no1)CC2`, for which the cytotoxicity at 10 µM is -2.21%.
On to `O=C(NCCCN1CCc2ccccc2C1)c1ccccc1Cl`, for which the cytotoxicity at 10 µM is -13%.
As for `Cc1cn2c(n1)CCC(NC(=O)c1oc(Br)cc1C)C2` (configuration not stated), the cytotoxicity at 10 µM is -20.8%.
Regarding `CC(C)C(NC(N)=O)C(=O)NCc1ccc(N2CCCC2)nc1` (configuration not stated), the cytotoxicity at 10 µM is -16.9%.
With `Cc1cccc(NC(=O)Cn2nc3ccccn3c2=O)c1C`, the cytotoxicity at 10 µM was -13.4%.
On to `Cc1ccccc1OCC(=O)N1CCN(C2CCOC2=O)CC1` (configuration not stated), for which the cytotoxicity at 10 µM was -19.3%.
In the case of `Cc1cnn(CCC(=O)N2CCCC(c3nc(C)c(C)s3)C2)c1` (configuration not stated), the cytotoxicity at 10 µM is -19.2%.
In the case of `NC(=O)C1CCN(CCc2ccc(NC(=O)C3CCC3)cc2)CC1`, the cytotoxicity at 10 µM was -3.86%.
Consider `Cc1nn(C)c(Cl)c1C1CCCN1CCc1ccccn1` (configuration not stated), for which the cytotoxicity at 10 µM amounted to 4.6%.
As to `O=C(c1cccc(CN2CCCC2)c1)N1CCCC(n2cncn2)C1` (configuration not stated), the cytotoxicity at 10 µM was -11.9%.
The value for `Cc1ccc(N2CCCC(NCc3ccncc3)C2)nn1` (configuration not stated) was 2.55%.
For `CN1CCc2onc(Cn3cccc3)c2C1`, the cytotoxicity at 10 µM came to 7.25%.
As to `CCS(=O)(=O)N1CCOC2(CCCN(c3cnccn3)C2)C1` (configuration not stated), the cytotoxicity at 10 µM is 2.66%.
Regarding `CCN1CCOCC12CCN(C(=O)C1CCCC1)CC2`, the cytotoxicity at 10 µM was -0.272%.
Turning to `O=C([C@@H]1CC[C@@H]2[C@@H](CCN2Cc2cccc(F)c2)O1)N1CCCCO1`, the cytotoxicity at 10 µM was -6.71%.
The value for `CS(=O)(=O)N1C[C@H](C(=O)Nc2cccnc2)[C@@H]2CCO[C@@H]2C1` was -104%.
Take `CC(C)N1CCN(c2ccc3ccc(C(=O)NC4CCCC4)cn23)CC1`: the cytotoxicity at 10 µM was 1.26%.
The value for `CN(C)C(=O)C1OC2(CCNCC2)c2ccccc21` (configuration not stated) was 0.37%; that for `COc1ccc(CN2CCN(C(C)=O)CC3(CC(=O)N(C)C3)C2)cc1` (configuration not stated) was 9.74%; that for `CC(C)OCc1ncn2c1CN(Cc1cnn(C)c1)CCC2` was 6.13%.
`COc1cccc(C2c3c(n[nH]c3C)N=C3COC(=O)C32)c1OC` (configuration not stated): the cytotoxicity at 10 µM was -5.34%.
Consider `O=C(CC1[C@H]2CN(Cc3ccc(F)cc3)C[C@@H]12)N1CCCC1` (some centres not stated), for which the cytotoxicity at 10 µM is -0.744%.
